These results are taken from PMC12010439 (Cell, 2024).

Assay [1] has as its system eight cell lines representing different cancer types. The experiment in a line: Drug response viability assay. The format is cell-based. The following applies: 48 h.
Assay [2] has as its system HT29 colon cancer cell line xenografts. In words: HT29 colon cancer cell line xenograft treated with alvespimycin. The format is in vivo, BALB/c nude mice. The note with it: alvespimycin 50 mg/kg intraperitoneally daily, N = 9. The essentials: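 Female BALB/c nude mice, 4–6 weeks old, received 5×10^6 HT29 cells in 100 μL PBS subcutaneously in the dorsal flank. On day 0 they were randomised to vehicle (2% DMSO in PBS) or test compound at 50 mg/kg i.p. daily, N = 9 per group, and sacrificed 7 days later. Tumours were measured by caliper every 1–3 days; volume = (width)2 × length × 0.52; mean ± sd.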

The next assay has as its system UCEC tumors. The following applies: cited from earlier work.
The subject of assay [3] is T cells of HLA-A*02 healthy donors. The experiment in a line: IFN-γ ELISpot assay. In kind it is cell-based, human.
[4] abbreviates: CD8+ T cell cultures of donor US1 with HLA-A*02:11, peptide 12.5 μg/mL, about 16 hrs (BCM).
Where [5] appears, read: donor CN1 with HLA-A*02:01, peptide 10 μg/mL, 20h co-culture (Fudan).

pIC50: −log10 of the molar value. Some results are limits rather than exact numbers.

For orientation: pIC50 means the IC50 on a negative log10 scale, so that one unit is a factor of ten. A low value points to a high IC50. The compound `CO[C@H]1/C=C\C=C(/C)C(=O)NC2=CC(=O)C(NCCN(C)C)=C(C[C@@H](C)C[C@H](OC)[C@H](O)[C@@H](C)/C=C(\C)[C@@H]1OC(N)=O)C2=O` [alvespimycin] gave a pIC50 in assay [1] above 6.00. The tumor regression result in assay [2] is listed as “began to induce tumor regression after seven days of treatment”. Regarding `COc1cccc2c1C(=O)c1c(O)c3c(c(O)c1C2=O)C[C@@](O)(C(=O)CO)C[C@@H]3O[C@H]1C[C@H](N)[C@H](O)[C@H](C)O1` [doxorubicin], the overall response rate with UCEC tumors (unselected UCEC patients) is on record as 16%. Regarding `O=C1c2c(O)ccc(O)c2C(=O)c2c(NCCNCCO)ccc(NCCNCCO)c21` [mitoxantrone], the clinical activity entry in the assay on UCEC tumors (UCEC tumors among unselected patients) is recorded as “lack clinical activity”.

In turn, `C=CCNC1=C2C[C@@H](C)C[C@H](OC)[C@H](O)[C@@H](C)/C=C(\C)[C@H](OC(N)=O)[C@@H](OC)/C=C\C=C(/C)C(=O)NC(=CC1=O)C2=O` [tanespimycin] had a pIC50 in assay [1] above 6.00. With CILESLFRAV [PEP4], the “T cell reactivity, IFN-γ ELISpot” value in assay [3] (setting [4]) is given as “strong reactivity”. Regarding FSYAWPFYNPV [PEP28], the “T cell reactivity, IFN-γ ELISpot” value in assay [3] (setting [5]) is “strong reactivity”.

With MMGLYDGMEHL [PEP17], the “T cell reactivity, IFN-γ ELISpot” value in assay [3] (setting [4]) is listed as “strong reactivity”. Turning to YLVERQLQEI [PEP40], the “T cell reactivity, IFN-γ ELISpot” value in assay [3] (setting [5]) is on record as “strong reactivity”.
